Source: ChEMBL document CHEMBL4414574, “Structure-Based Discovery and Development of a Series of Potent and Selective Bromodomain and Extra-Terminal Protein Inhibitors” (J Med Chem, 2019)
Active and inactive are the calls of the source. No cut-off for these calls is given here.

What was measured:
[1] = AUC (0 to t) in rat plasma at 10 mg/kg, po; type: ADME, organism-based
Outline: (§1)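 Compound was given orally or intravenously in 1% DMSO/0.5% HPMC vehicle. Concentrations in plasma, or in brain where stated, gave Tmax, Cmax, T1/2, AUC0-t and AUC0-inf.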

[2] = target: Protein polybromo-1 (Homo sapiens) (UniProt Q86U86); assay: Binding affinity to human partial length PB1 bromodomain 2 (S178 to E291 residues) expressed in Escherichia coli BL21 cells assessed as residual binding level at 1 uM measured after 1 hr by quantitative PCR based BROMOscan assay relative to control
Protein polybromo-1 (Homo sapiens), sequence (Q86U86 whole entry, the tested form may be a part): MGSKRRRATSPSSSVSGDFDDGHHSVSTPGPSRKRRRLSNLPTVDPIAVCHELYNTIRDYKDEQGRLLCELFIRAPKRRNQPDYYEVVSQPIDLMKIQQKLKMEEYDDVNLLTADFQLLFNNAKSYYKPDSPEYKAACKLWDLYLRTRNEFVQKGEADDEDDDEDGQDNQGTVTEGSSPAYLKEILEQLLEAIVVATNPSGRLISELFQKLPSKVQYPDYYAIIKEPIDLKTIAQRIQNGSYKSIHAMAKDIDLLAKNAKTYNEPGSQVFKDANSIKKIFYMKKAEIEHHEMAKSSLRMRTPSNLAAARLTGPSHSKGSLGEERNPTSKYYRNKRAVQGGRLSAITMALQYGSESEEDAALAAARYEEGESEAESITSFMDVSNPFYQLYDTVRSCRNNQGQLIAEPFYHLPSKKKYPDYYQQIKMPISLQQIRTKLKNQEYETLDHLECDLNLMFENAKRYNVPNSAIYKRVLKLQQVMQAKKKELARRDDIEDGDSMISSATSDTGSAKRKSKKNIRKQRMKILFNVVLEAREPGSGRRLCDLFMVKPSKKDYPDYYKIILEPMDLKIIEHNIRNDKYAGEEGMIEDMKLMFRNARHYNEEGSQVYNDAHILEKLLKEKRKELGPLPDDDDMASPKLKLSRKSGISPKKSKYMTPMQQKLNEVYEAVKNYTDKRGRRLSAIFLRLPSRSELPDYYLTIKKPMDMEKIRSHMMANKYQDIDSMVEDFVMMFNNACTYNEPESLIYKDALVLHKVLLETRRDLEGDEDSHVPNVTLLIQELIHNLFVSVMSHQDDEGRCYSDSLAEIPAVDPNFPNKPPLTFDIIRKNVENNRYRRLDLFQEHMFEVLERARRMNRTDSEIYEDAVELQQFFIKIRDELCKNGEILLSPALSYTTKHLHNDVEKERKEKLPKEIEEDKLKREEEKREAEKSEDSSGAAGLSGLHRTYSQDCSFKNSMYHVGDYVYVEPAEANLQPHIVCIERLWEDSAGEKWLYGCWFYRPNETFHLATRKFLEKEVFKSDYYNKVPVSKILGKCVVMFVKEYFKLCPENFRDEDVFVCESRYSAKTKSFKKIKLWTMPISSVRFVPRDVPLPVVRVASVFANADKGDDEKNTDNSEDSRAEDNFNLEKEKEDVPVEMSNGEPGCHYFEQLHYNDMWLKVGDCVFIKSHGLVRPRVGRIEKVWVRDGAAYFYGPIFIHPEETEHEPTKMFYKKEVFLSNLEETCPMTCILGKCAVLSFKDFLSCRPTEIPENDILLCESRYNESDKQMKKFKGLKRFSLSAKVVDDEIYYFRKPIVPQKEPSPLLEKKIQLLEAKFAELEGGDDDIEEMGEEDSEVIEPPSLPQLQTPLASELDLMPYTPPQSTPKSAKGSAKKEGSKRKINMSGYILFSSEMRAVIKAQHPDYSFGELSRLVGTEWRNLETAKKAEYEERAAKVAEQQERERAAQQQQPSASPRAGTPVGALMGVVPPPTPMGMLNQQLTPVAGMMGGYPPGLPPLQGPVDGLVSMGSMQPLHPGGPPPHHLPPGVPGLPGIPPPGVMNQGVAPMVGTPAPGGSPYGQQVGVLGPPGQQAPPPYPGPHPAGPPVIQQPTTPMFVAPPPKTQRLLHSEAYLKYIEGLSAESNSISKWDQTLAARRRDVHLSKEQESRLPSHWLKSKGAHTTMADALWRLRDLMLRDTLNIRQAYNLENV
Outline: (§2)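 Bromodomain panel screen (32 bromodomains) run at 1 μM single concentration; primary binding reported as 'Percent Control', lower values meaning stronger interaction.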

MV4-11 [3] = assay: Induction of apoptosis in human MV4-11 cells assessed as reduction in BIM level after 24 hrs by Western blot analysis; type: functional, cell-based
Outline: (§3)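 MV4-11 cells exposed to compound at the indicated doses for 24 h; lysates probed by Western blotting for the target protein, with GAPDH as loading control.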

[4] = Drug uptake in tumor of Balb/c nude mouse xenografted with human MV4-11 cells at 25 to 50 mg/kg, po measured after 8 hrs; type: ADME, organism-based, Neoplasm; details: in vivo
Outline: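 MV4-11 xenografts in BALB/c nude mice given oral compound; drug concentrations in plasma and tumor tissue measured at 1 h and 8 h after dosing.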

[5] = target: CREB-binding protein (Homo sapiens) (UniProt Q92793); assay: Binding affinity to human partial length CREBBP (R1081 to G1197 residues) expressed in Escherichia coli BL21 cells assessed as residual binding level at 1 uM measured after 1 hr by quantitative PCR based BROMOscan assay relative to control
Outline: (§4)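 A BROMOScan competition-binding panel of 32 bromodomains was run at a single 1 μM compound concentration. Results are primary-screen 'Percent Control', where lower values indicate stronger binding.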

[6] = AUC (0 to t) in dog plasma at 1 mg/kg, iv; type: ADME, organism-based, Canis lupus familiaris; outline: as §1
[7] = target: E3 ubiquitin-protein ligase TRIM33 (Homo sapiens) (UniProt Q9UPN9); assay: Binding affinity to human partial length TRIM33 (D882 to A1087 residues) expressed in Escherichia coli BL21 cells assessed as residual binding level at 1 uM measured after 1 hr by quantitative PCR based BROMOscan assay relative to control; outline: as §2
[8] = target: Bromodomain-containing protein 7 (Homo sapiens) (UniProt Q9NPI1); assay: Binding affinity to human partial length BRD7 (L125 to R254 residues) expressed in […] assessed as residual binding level at 1 uM measured after 1 hr by quantitative PCR based BROMOscan assay relative to control; outline: as §4
[9] = Clearance in rat liver microsomes; type: ADME, Microsome; details: read-out: CLH
[10] = target: Bromodomain adjacent to zinc finger domain protein 2B (Homo sapiens) (UniProt Q9UIF8); assay: Binding affinity to human partial length BAZ2B (S2054 to S2168 residues) expressed in Escherichia coli BL21 cells assessed as residual binding level at 1 uM measured after 1 hr by quantitative PCR based BROMOscan assay relative to control; outline: as §4
Bromodomain adjacent to zinc finger domain protein 2B (Homo sapiens), sequence (Q9UIF8 whole entry, the tested form may be a part): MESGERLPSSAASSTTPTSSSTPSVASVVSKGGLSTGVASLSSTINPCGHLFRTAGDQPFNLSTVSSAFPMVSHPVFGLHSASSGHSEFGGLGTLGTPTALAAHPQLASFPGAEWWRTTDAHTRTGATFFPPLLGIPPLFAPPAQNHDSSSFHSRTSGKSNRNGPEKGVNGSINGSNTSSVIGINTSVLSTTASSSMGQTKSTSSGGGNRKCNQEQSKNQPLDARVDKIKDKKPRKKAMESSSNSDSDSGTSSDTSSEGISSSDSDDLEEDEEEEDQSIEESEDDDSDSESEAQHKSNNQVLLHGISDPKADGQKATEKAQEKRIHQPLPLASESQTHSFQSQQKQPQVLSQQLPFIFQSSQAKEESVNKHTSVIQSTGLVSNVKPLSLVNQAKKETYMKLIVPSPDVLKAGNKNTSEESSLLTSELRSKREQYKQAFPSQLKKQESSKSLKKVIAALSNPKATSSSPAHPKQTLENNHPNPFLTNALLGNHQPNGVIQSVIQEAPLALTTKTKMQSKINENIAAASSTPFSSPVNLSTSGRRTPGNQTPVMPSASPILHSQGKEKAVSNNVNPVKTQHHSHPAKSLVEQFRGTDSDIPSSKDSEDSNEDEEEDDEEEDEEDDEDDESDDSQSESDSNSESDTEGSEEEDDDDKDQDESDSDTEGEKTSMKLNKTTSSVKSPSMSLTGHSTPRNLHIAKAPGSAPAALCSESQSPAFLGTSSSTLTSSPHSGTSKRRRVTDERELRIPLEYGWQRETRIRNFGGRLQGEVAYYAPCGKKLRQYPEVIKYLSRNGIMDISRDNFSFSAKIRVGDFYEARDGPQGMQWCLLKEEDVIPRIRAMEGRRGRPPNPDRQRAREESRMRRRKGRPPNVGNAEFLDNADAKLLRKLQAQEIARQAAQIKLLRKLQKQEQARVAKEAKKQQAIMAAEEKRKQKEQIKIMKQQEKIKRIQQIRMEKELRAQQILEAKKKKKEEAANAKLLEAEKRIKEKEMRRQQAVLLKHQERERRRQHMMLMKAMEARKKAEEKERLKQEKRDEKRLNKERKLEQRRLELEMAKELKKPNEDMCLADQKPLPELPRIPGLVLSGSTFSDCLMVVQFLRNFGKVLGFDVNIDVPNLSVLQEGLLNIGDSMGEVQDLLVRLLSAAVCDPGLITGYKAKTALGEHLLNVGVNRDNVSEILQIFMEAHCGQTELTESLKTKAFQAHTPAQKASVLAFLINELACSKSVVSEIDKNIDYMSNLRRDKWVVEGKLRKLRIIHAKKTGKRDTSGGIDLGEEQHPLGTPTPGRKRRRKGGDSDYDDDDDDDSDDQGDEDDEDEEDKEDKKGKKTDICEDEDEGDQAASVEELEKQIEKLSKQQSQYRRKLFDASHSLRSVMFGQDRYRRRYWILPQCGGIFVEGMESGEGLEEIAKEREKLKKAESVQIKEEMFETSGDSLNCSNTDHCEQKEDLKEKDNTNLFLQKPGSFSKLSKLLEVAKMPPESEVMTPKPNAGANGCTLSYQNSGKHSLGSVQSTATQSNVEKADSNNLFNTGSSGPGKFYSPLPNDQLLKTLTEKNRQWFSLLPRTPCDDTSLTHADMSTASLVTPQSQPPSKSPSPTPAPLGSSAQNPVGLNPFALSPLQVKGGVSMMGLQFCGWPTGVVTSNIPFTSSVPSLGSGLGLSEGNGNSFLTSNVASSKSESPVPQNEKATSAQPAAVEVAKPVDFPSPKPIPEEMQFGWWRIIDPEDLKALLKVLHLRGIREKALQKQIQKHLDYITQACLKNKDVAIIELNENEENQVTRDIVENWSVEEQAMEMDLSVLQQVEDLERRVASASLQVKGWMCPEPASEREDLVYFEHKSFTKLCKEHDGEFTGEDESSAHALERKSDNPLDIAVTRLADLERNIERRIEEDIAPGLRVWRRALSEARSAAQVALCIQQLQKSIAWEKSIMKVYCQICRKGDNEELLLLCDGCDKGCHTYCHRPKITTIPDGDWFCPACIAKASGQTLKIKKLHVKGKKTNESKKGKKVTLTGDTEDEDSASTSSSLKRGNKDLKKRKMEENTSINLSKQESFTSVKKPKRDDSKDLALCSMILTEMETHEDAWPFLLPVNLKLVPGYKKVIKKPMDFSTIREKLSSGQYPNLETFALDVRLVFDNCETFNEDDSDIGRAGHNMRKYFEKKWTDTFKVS

MV4-11 [11] = assay: Induction of apoptosis in human MV4-11 cells assessed as reduction in BID level after 24 hrs by Western blot analysis; type: functional, cell-based; outline: as §3
[12] = Cmax in ICR mouse plasma at 50 mg/kg, po administered via gavage measured after 0.25 to 24 hrs by UPLC/MS analysis; type: ADME, organism-based; design: dose 50 mg/kg, route oral
Outline: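 Male ICR mice dosed orally in 1% DMSO/0.5% HPMC vehicle; plasma or brain drug levels used to derive Tmax, Cmax, AUC0-t, AUC0-inf and T1/2.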

MV4-11 [13] = assay: Induction of apoptosis in human MV4-11 cells assessed as increase in cleaved caspase-7 level after 24 hrs by Western blot analysis; type: functional, cell-based; outline: as §3
[14] = Cmax in rat plasma at 10 mg/kg, po; type: ADME, organism-based; design: dose 10 mg/kg, route oral
[15] = Half life in rat plasma at 50 mg/kg, po; type: ADME, organism-based
[16] = Half life in rat liver microsomes; type: ADME, Microsome
[17] = Cmax in dog plasma at 3 mg/kg, po; type: ADME, organism-based, Canis lupus familiaris; design: dose 3 mg/kg, route oral
[18] = AUC (0 to t) in rat brain at 50 mg/kg, po; type: ADME, organism-based; outline: as §1
HT-29 = assay: Antiproliferative activity against human HT-29 cells after 72 hrs by CCK8 or SRB assay; type: functional, cell-based
Peregrin (Homo sapiens) = Peregrin (Homo sapiens) (UniProt P55201); assay: Binding affinity to human partial length BRPF1 (E627 to G740 residues) expressed in Escherichia coli BL21 cells assessed as residual binding level at 1 uM measured after 1 hr by quantitative PCR based BROMOscan assay relative to control; outline: as §4
Peregrin (Homo sapiens), sequence (P55201 whole entry, the tested form may be a part): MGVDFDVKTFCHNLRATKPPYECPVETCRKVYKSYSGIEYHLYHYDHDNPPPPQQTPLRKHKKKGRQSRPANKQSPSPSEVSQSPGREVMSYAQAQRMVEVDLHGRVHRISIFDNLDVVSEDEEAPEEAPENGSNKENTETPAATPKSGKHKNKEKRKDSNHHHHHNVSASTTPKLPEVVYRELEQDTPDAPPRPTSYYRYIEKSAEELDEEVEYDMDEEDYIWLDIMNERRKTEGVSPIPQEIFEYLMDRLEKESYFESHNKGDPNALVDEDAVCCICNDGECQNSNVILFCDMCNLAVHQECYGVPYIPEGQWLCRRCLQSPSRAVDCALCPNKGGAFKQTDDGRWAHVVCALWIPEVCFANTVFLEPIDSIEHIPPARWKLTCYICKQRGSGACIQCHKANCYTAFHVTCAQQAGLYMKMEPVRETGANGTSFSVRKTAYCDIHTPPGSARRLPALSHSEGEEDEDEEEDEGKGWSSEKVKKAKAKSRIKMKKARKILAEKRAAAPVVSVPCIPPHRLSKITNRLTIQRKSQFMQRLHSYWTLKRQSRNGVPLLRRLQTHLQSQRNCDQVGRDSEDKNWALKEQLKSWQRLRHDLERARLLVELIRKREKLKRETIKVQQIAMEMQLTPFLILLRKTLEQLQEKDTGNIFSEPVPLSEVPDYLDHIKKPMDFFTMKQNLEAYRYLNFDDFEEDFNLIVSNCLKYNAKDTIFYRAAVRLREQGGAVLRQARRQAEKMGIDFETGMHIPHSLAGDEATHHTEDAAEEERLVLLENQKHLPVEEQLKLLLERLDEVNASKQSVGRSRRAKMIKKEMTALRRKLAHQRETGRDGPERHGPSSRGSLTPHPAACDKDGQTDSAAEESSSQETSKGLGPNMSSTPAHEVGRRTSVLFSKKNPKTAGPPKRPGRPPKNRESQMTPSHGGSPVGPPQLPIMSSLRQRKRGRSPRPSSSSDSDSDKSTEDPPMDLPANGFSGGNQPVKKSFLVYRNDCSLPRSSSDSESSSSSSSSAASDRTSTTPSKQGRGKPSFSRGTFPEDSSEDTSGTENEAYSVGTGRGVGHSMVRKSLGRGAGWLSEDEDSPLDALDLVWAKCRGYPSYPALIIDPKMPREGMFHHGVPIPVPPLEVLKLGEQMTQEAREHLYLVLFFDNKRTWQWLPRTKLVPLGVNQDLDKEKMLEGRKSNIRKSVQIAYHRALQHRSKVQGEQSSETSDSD

[19] = AUC (0 to infinity) in rat plasma at 3 mg/kg, iv; type: ADME, organism-based; design: dose 3 mg/kg, route intravenous, time infinity; outline: as §1
[20] = Tmax in rat brain at 50 mg/kg, po; type: ADME, organism-based
Outline: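 Rats dosed orally at 50 mg/kg in 1% DMSO/0.5% HPMC; drug measured in plasma and brain.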

[21] = AUC (0 to infinity) in dog plasma at 1 mg/kg, iv; type: ADME, organism-based, Canis lupus familiaris; design: dose 1 mg/kg, time infinity, route intravenous; outline: as §1
[22] = AUC (0 to infinity) in ICR mouse at 10 mg/kg, po administered via gavage measured after 0.25 to 24 hrs by UPLC/MS analysis; type: ADME, organism-based; design: dose 10 mg/kg, route oral, time infinity; details: in vivo
Outline: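 Male ICR mice were dosed orally in 1% DMSO/0.5% HPMC vehicle. Plasma (and brain, where stated) concentrations gave Tmax, Cmax, T1/2, AUC0-t and AUC0-inf.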

[23] = Tmax in ICR mouse plasma at 100 mg/kg, po administered via gavage measured after 0.25 to 24 hrs by UPLC/MS analysis; type: ADME, organism-based
Outline: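 Male ICR mice dosed orally (3, 10 or 100 mg/kg, per line) in 1% DMSO/0.5% HPMC vehicle; plasma drug levels measured.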

RKO = assay: Induction of cell cycle arrest in human RKO cells assessed as increase in accumulation at G1 phase at 100 nM after 24 hrs by propidium iodide staining based flow cytometric analysis; type: functional
[24] = target: Transcription intermediary factor 1-alpha (Homo sapiens) (UniProt O15164); assay: Binding affinity to human partial length TRIM24 (P790 to P977 residues) expressed in Escherichia coli BL21 cells assessed as residual binding level at 1 uM measured after 1 hr by quantitative PCR based BROMOscan assay relative to control; outline: as §2
[25] = target: Bromodomain-containing protein 4 (Homo sapiens, UniProt O60885); assay: Inhibition of BRD4 in human MV4-11 cells assessed as reduction in BCL2 phosphorylation at ser70 residues after 24 hrs by Western blot analysis; type: cell-based
Outline: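 MV4-11 cells exposed to graded doses for 24 h; lysates immunoblotted for phospho-BCL2, with GAPDH as loading control.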

[26] = target: Nucleosome-remodeling factor subunit BPTF (Homo sapiens) (UniProt Q12830); assay: Binding affinity to human partial length FALZ (S2791 to H2911 residues) expressed in Escherichia coli BL21 cells assessed as residual binding level at 1 uM measured after 1 hr by quantitative PCR based BROMOscan assay relative to control; outline: as §4
[27] = AUC (0 to t) in rat plasma at 3 mg/kg, iv; type: ADME, organism-based; outline: as §1
[28] = Toxicity in Balb/c nude mouse xenografted with human MV4-11 cells assessed as reduction in body weight at 10 to 50 mg/kg, administered once daily; type: organism-based; details: in vivo

## Cc1ccc(-n2nc(C(=O)N3C[C@@H](C)N[C@@H](C)C3)nc2-c2ccc3c(c2)N(C2CCCC2)[C@H](C)C(=O)N3C)cc1
[1]
  AUC(0-t): 1220 ng·h/mL
[2]
  Activity: 70 to 100%
MV4-11 [3]
  Activity: Dose-dependent effect
[4]
  Drug uptake: Active
[5]
  Activity: 50 to 70%
[6]
  AUC(0-t): 726 ng·h/mL
[7]
  Activity: 70 to 100%
[8]
  Activity: 70 to 100%
[9]
  microsomal CLint: 28 µL/min/mg
[10]
  Activity: 70 to 100%
MV4-11 [11]
  Activity: Dose-dependent effect
[12]
  Cmax: 4020 ng/mL
MV4-11 [13]
  Activity: Dose-dependent effect
[14]
  Cmax: 182 ng/mL
[15]
  half-life: 6.3 h
[16]
  half-life: 0.817 h
[17]
  Cmax: 216 ng/mL
[18]
  AUC(0-t): 331 ng·h/mL
HT-29
  Activity: Active
Peregrin (Homo sapiens)
  Activity: 70 to 100%
[19]
  AUC(0-inf): 2080 ng·h/mL
[20]
  Tmax: 0.9 h
[21]
  AUC(0-inf): 856 ng·h/mL
[22]
  AUC(0-inf): 7390 ng·h/mL
[23]
  Tmax: 1.5 h
RKO
  Activity: Active
[24]
  Activity: 50 to 70%
[25]
  inhibition: Dose-dependent effect
[26]
  Activity: 70 to 100%
[27]
  AUC(0-t): 2010 ng·h/mL
[28]
  Activity: Non-Toxic
